Test results: paper PMC11489580 (Scientific Reports, 2024)

Key:
[1] = system: LPS-stimulated RAW264.7 cells; assay: Cxcl10 secretion by ELISA; type: cell-based, murine; details: co-treatment LPS 1 µg/mL and TM 10 µM, 6 h
Summary of the method: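 RAW264.7 seeded at 200.000 cells/mL and given LPS 1 µg/mL. Test compound (10 µM) or DMSO was either co-added for 6 h, or added after 2 h of LPS for a further 4 h. Supernatant was diluted 1:2 for mouse CXCL10 sandwich ELISA (TMB, 605 nm). pg/mL was normalised to crystal violet cell counts and expressed as % of LPS + DMSO; mean ± s.d., three independent experiments.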

[2] = target: rM1M2_HuR (first two RRM domains of human HuR) / 5'-DY681-labeled AU-rich RNA probe (Homo sapiens, UniProt Q15717); assay: RNA Electrophoretic Mobility Shift Assay; type: binding
Sequence of rM1M2_HuR (first two RRM domains of human HuR) / 5'-DY681-labeled AU-rich RNA probe (Q15717 20-186 limits assumed): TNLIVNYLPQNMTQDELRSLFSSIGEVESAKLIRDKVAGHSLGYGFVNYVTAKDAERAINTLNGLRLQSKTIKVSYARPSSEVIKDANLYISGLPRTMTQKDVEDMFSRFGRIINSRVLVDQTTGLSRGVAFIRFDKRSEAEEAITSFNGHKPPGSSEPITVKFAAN
Summary of the method: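 Human HuR RRM1-2 (rM1M2) was expressed in E. coli BL21. Protein (3.7 nM) was incubated 20 min with 1 nM 5′-DY681-labelled 26-nt AU-rich RNA and DMSO or test compound (15 µM screen; 0.01–25 µM dose–response). Samples ran on 4% native polyacrylamide at 80 V, 1.5 h, and were scanned for DY681. IC50 came from titration curves of band quantification.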

RAW 264.7 cells [3] = assay: Cell cycle analysis, propidium iodide FACS; type: cell-based, murine; details: 2 / TM7n and 5 / TM11 at 10 µM and 20 µM, respectively, 48 h
Summary of the method: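 RAW 264.7 cells seeded at 250.000 cells/mL and exposed to test compound for 48 h, then fixed in 70% ethanol and stained with propidium iodide for flow cytometry. Controls were serum-free starvation for 24 h (G0/G1 block) and nocodazole for 2 h (G2/M block). Mean ± s.d. of three independent experiments.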

[4] = system: LPS-stimulated RAW264.7 cells; assay: qRT-PCR of LPS-induced genes; type: cell-based, murine; details: co-treatment LPS 1 µg/mL and TM 10 µM, 6 h
[5] = system: RAW264.7 murine macrophages; assay: OZblue cell viability assay; type: cell-based; details: Mus musculus, RAW264.7, 48 h, read-out: IC50 cell viability
Summary of the method: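 RAW264.7 murine macrophages exposed for 48 h to test compound at 1 to 50 µM. Viability was read with the OZblue reagent and IC50 taken from the concentration–response. Mean ± s.d. of three independent experiments.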

RAW 264.7 cells [6] = assay: Apoptosis: caspase 3 cleavage; type: cell-based, murine; details: RAW 264.7, 48 h, 15 µM (western blot, Annexin V)
Summary of the method: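 RAW 264.7 cells seeded at 50,000 cells/mL and co-treated 48 h with test compound plus CellEvent caspase-3/7 reagent, imaged every 4 h by IncuCyte. For the western blot and Annexin V: 48 h with 15 µM test compound or DMSO. Controls were staurosporin 1 µM ± QVD 10 µM for 4 h. Blots probed for caspase 3, PARP and β-actin. Annexin V-FITC/PI staining was read by flow cytometry as fold change vs DMSO.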

[7] = Kinetic solubility by LC-MS in PBS with DMSO; type: physicochemical; details: 20% DMSO
RAW 264.7 cells [8] = assay: Real-time cell proliferation by Incucyte; type: cell-based, murine; details: RAW 264.7, 72 h
Summary of the method: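 Growth curves were recorded by live-cell IncuCyte imaging of RAW 264.7 cells treated with test compounds over 72 h, and analysed in IncuCyte. Mean ± s.d. of three independent experiments.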

[9] = target: His-tagged rM1M2 HuR protein / 5'-Bi-TNF ARE probe (Homo sapiens, UniProt Q15717); assay: Homogeneous Time-Resolved Fluorescence; type: binding
Sequence of His-tagged rM1M2 HuR protein / 5'-Bi-TNF ARE probe (Q15717 20-186 limits assumed): as above
Summary of the method: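 His-tagged HuR M1M2 (20 nM) incubated with a biotinylated 26-nt TNF ARE RNA probe (50 nM), donor/acceptor beads and test compound (0.01–100 µM); DMSO control; protein hook point determined beforehand. HTRF signal was normalised to DMSO and fitted by nonlinear regression with a one-site model to give IC50. Mean ± s.d. of three independent experiments.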

O=C1C=Cc2c(c(-c3ccco3)cn2S(=O)(=O)c2ccccc2)C1=O [5 / TM11, 3-(furan-2-yl)-1-(phenylsulfonyl)-1 H-indole-4,5-dione]
Cxcl10 level in supernatant [1]: downregulation of its level | IC50 [2]: 770 nM | inhibitory effect on HuR-RNA complex formation (REMSA screen) ([2]; TMs at 15 µM, 3.7 nM rM1M2_HuR, 1 nM RNA probe): greatest inhibitory effect | cell cycle distribution (RAW 264.7 cells [3]): accumulation of the cells in the S and G2/M phases | expression of LPS-induced readout genes (Cxcl10, Fas, Nos2, Il1β) [4]: ability to counteract the effect of LPS stimulation | IC50 [5]: 15000 nM | activation of apoptosis (caspase 3, PARP cleavage, Annexin V) (RAW 264.7 cells [6]): did not observe the activation of the apoptotic machinery | solubility relative to 2 / TM7n or 1 / TM6a [7]: ten times more soluble | proliferation rate (real-time growth) (RAW 264.7 cells [8]): dose-dependent decrease in proliferation rate | IC50 [9]: 680 nM

Cc1occ2c1C(=O)c1c(O)ccc(O)c1C2 [MS-444, reference compound]
activation of apoptosis (caspase 3, PARP cleavage, Annexin V) (RAW 264.7 cells [6]): absence of apoptotic effect
